For assay [1], the target named is T1, Adenosine receptor A3 (Homo sapiens, UniProt P0DMS8). The experiment in a line: Competitive antagonist activity at YFP linked human adenosine A3 receptor expressed in CHO CRE-SPAP cells assessed as inhibition of NECA-induced receptor internalization preincubated for 30 mins followed by addition of NECA measured after 60 mins by H33342 staining-based fluorescence analysis. Format: cell-based. In outline:
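Cells stably expressing YFP-tagged A3AR, serum-free DMEM/F12 with 2 mM L-glutamine, preincubated 30 min at 37°C with a fixed 10 µM antagonist or with medium only. Rising NECA concentrations were then added for 60 min. Cells were fixed in 3% paraformaldehyde, nuclei stained with H33342 and imaged confocally. Read-out was YFP granule count per cell. Antagonist KD came from the Gaddum dose-ratio equation, n=5 run in triplicate.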

The target of assay [2] is T2, Adenosine receptor A1 (Homo sapiens, UniProt P30542).
T2 sequence (P30542 whole entry): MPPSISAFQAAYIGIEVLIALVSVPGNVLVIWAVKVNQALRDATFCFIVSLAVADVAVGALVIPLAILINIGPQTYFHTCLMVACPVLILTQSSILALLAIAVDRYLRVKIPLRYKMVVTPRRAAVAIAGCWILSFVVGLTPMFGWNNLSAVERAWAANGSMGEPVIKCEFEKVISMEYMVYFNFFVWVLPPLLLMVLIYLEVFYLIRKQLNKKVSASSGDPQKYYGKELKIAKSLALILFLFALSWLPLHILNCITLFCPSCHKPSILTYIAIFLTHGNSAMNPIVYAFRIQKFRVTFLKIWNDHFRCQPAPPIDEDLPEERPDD
The experiment in a line: Displacement of CA200645 from human adenosine A1 receptor expressed in CHO cells incubated for 1 hr by fluorescence analysis. Format: cell-based. The essentials: (§1)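 Live confluent CHO cells expressing A1AR or A3AR were washed into HEPES-buffered saline, pH 7.4. Increasing concentrations of competitor were added with 25 nM fluorescent xanthine ligand CA200645 and incubated 1 h at 37°C, then imaged for total intensity. IC50 was converted to Ki by Cheng-Prusoff using ligand KD 17.0 nM (A1) or 3.11 nM (A3). Values are mean of n experiments run in duplicate.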

The target of assay [3] is T1, Adenosine receptor A3. The experiment in a line: Displacement of CA200645 from human adenosine A3 receptor expressed in CHO CRE-SPAP cells incubated for 1 hr by fluorescence analysis. Format: cell-based. The essentials: as §1
For assay [4], the system named is HeLa. The experiment in a line: Selectivity ratio of Ki for human adenosine A2A receptor expressed in HeLa cells to Ki for human adenosine A3 receptor expressed in CHO CRE-SPAP cells. Format: cell-based.
The target of assay [5] is T3, Adenosine receptor A2a (Homo sapiens, UniProt P29274). Put plainly: Displacement of [3H]-ZM241385 from human adenosine A2A receptor expressed in HeLa cells. Format: cell-based. The essentials: (§2)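 Human A2AAR expressed in transfected HeLa cells, with [3H]-ZM241385 as radioligand. Percent inhibition was measured at a single 10 µM concentration. Ki was determined only where displacement exceeded 50% at 10 µM.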
A general note: Loss of bound radioactivity is the signal in a displacement assay; it reports binding, not function.

Assay [6] has as its target Adenosine receptors; A1 & A3 (Homo sapiens) (UniProt P30542+P0DMS8). The experiment in a line: Selectivity ratio of Ki for human adenosine A1 receptor expressed in CHO cells to Ki for human adenosine A3 receptor expressed in CHO CRE-SPAP cells. The class given is functional, cell-based. The essentials: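 Ratio of Ki at A1AR to Ki at A3AR. Both Ki values come from the live-cell CA200645 competition assay (25 nM tracer, 1 h, 37°C), with Cheng-Prusoff correction using KD 17.0 nM (A1) and 3.11 nM (A3).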

Assay [7] concerns the target T3, Adenosine receptor A2a. Put plainly: Displacement of [3H]-ZM241385 from human adenosine A2A receptor expressed in HeLa cells at 10 uM. Format: cell-based. In outline: as §2

Each structure is given as a SMILES string. Calls of active or inactive are those of the source. The rule behind the calls is not given here.

T3 sequence (P29274 whole entry): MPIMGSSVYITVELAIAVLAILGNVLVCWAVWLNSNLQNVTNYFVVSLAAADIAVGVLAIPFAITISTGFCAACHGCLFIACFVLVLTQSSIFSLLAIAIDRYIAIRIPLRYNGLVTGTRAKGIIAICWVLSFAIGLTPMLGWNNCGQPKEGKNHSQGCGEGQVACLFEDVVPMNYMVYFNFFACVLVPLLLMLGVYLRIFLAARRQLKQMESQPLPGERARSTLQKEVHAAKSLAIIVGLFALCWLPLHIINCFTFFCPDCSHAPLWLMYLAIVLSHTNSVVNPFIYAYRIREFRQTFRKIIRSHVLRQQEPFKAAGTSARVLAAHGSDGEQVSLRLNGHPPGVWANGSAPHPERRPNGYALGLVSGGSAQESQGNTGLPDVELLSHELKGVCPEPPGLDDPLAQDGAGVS
T1 sequence (P0DMS8 whole entry, looked up): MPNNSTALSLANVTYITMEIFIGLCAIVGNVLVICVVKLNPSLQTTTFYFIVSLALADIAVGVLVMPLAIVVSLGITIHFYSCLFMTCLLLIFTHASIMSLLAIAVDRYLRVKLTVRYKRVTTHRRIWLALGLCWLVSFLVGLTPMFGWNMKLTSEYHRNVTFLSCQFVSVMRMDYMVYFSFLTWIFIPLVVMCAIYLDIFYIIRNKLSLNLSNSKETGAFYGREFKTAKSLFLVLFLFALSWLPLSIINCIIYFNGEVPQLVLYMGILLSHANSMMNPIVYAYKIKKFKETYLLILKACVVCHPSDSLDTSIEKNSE

For `O=C(Nc1nc(C2CC2)cs1)c1cc2ccccc2s1`, in assay [1], the Kd is 741 nM. Moreover, the Ki was 3720 nM in assay [2], 40 nM in assay [3] (read-out: Ki), 33.9 nM in assay [3] (read-out: pKi (converted)) and 2900 nM in assay [5]. The Ratio Ki in assay [4] amounted to 72; in assay [6], 101.
Molecule `CCc1cc2c(O)nc(N3CCCC3)nc2s1` displayed a pKi in assay [2] (cho) greater than 4. Also, the Ki in assay [3] (read-out: pKi (converted)) was 2290 nM. Further, the result in assay [7] was inactive. The Ratio Ki in assay [6] is greater than 38.
Regarding `CCc1cc2c(O)nc(-c3ccncc3)nc2s1`, the values for the Ki in assay [2] and in assay [3] (read-out: pKi (converted)) were 22900 nM and 2000 nM, respectively. Also, the Ratio Ki in assay [6] is 14.
As to `O=C(Nc1nc2ccccc2s1)c1cc2ccccc2s1`, the Ki is 6170 nM in assay [2] and 331 nM in assay [3] (read-out: pKi (converted)). Also, the Ratio Ki in assay [6] came out at 16.
For `O=C(Nc1ccc2[nH]ncc2c1)c1ccc[nH]1`, the Ki in assay [2] is 3160 nM; in assay [3] (read-out: pKi (converted)), 2400 nM. Besides, in assay [6], the Ratio Ki came out at 1.2.
The corresponding values for `CSc1sc(NC(=O)C=C(C)C)nc1C` are 29500 nM, 2190 nM and 24.
Regarding `COc1cccc2sc(NC(=O)c3cc4ccccc4s3)nc12`, the Ki in assay [2] is 3090 nM; in assay [3] (read-out: Ki), 120 nM; in assay [3] (read-out: pKi (converted)) it was 110 nM. Also, the Ratio Ki in assay [6] was 34.
Turning to `CCc1cc2c(=O)[nH]c(C3CC3)nc2s1`, the Ki in assay [2] was 61700 nM; in assay [3] (read-out: pKi (converted)) it was 1820 nM. Besides, the Ratio Ki in assay [6] was 70.
As to `O=C(Nc1nc(C2CC2)cs1)c1ccoc1`, the figures for the Ki in assay [2], in assay [3] (read-out: Ki) and in assay [3] (read-out: pKi (converted)) were 2950 nM, 120 nM and 105 nM, respectively. In addition, in assay [7], the result was inactive. In addition, the Ratio Ki in assay [6] turned out to be 29.
On to `CCc1cc2c(=O)[nH]c(-c3ccoc3)nc2s1`, for which the Kd in assay [1] was 741 nM. Moreover, the Ki is 56200 nM in assay [2] and 550 nM in assay [3] (read-out: pKi (converted)). In addition, the outcome in assay [7] was inactive. Also, in assay [6], the Ratio Ki stood at 102.
Consider `CCc1cc2c(O)ncnc2s1`, for which the Ki in assay [2] was 75900 nM; in assay [3] (read-out: pKi (converted)), 13500 nM. Further, in assay [6], the Ratio Ki came to 6.
In the case of `O=c1[nH]c(-c2ccco2)nc2scc(-c3ccco3)c12`, the figures for the Ki in assay [2] and in assay [3] (read-out: pKi (converted)) were 347 nM and 138 nM, respectively. In assay [6], the Ratio Ki amounted to 2.
For `CC(C)(C)C(=O)Nc1nc(C2CC2)cs1` the same measures were 12300 nM, 4900 nM and 2.
For `O=C(Nc1nc2c(s1)CCC2)c1cc2ccccc2s1` the same measures were 2820 nM, 380 nM and 5.
Consider `Cc1sc2nc(-c3ccoc3)[nH]c(=O)c2c1C`, for which the Ki in assay [2] was 1950 nM; in assay [3] (read-out: pKi (converted)) it was 398 nM. Moreover, the Ratio Ki in assay [6] was 4.

As usually defined, the Kd is the concentration at which binding is half-saturated. Broadly, the pKi is the negative decadic logarithm of the Ki, by convention in mol/L. Read a low pKi as a high Ki.

(Values after ChEMBL document CHEMBL3745597, “Fragment-Based Discovery of Subtype-Selective Adenosine Receptor Ligands from Homology Models” (J Med Chem, 2015).)
